# Measurements published in ChEMBL document CHEMBL1122242, “Phenylenebis(oxy)bis[2,2-dimethylpentanoic acid]s: agents that elevate high-density lipoproteins” (1983).
# Legend:
# Format in all cases: functional
# Rattus norvegicus [1] = species: Rattus norvegicus; assay: Hypolipidemic effects(plasma TG) in male rats
# Summary of the method: (§1)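 Male rats, 10 per group, fed 7 days on chow with 10% fat (5.5% added peanut oil), 1.5% cholesterol and 0.1% cholic acid. Oral gavage on days 4-7 in 4% acacia, usually 50 mg/kg daily. Fasted overnight, killed day 8, atrial blood into EDTA. Plasma cholesterol, TG and HDL cholesterol (after MnCl2/heparin precipitation) by Autoanalyzer. % change vs controls, Student's t test.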
# Rattus norvegicus [2] = species: Rattus norvegicus; assay: Hypolipidemic effects(liver weight) in male rats; summary of the method: as §1
# Rattus norvegicus [3] = species: Rattus norvegicus; assay: Hypolipidemic effects(plasma cholesterol) in male rats; summary of the method: as §1
# Rattus norvegicus [4] = assay: Hypolipidemic effects (high-density lipoprotein (HDL) cholesterol) in male rats;Compound was screening orally at 50 mg/Kg; summary of the method: as §1
# Rattus norvegicus [5] = assay: Hypolipidemic effects (low-density lipoprotein (LDL) cholesterol) in male rats; Compound was screening orally at 50 mg/Kg; summary of the method: as §1
# Rattus norvegicus [6] = assay: Hypolipidemic effects (low-density lipoprotein (LDL) cholesterol) in male rats;Compound was screening orally at 50 mg/Kg; summary of the method: as §1
# Rattus norvegicus [7] = assay: Hypolipidemic effects (high-density lipoprotein (HDL) cholesterol) in male rats; Compound was screening orally at 50 mg/Kg; summary of the method: as §1
# Rattus norvegicus [8] = species: Rattus norvegicus; assay: Hypolipidemic effects (low-density lipoprotein (LDL) cholesterol) in male rats; summary of the method: as §1
# Rattus norvegicus [9] = assay: Hypolipidemic effects as the ratio of (HDL/LDL) in male rats at dose 50 mg/kg.
# Summary of the method: (§2)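 Male rats on a high lipid diet, dosed orally […] at 12.5, 25 or 50 mg/kg, with gemfibrozil reference. HDL/LDL (VLDL included) ratio from densitometry of polyacrylamide gel electrophoresis patterns of plasma. Expressed as % change vs controls.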
# Rattus norvegicus [10] = assay: Hypolipidemic effects(liver weight) in male rats at 12.50 mg/kg; settings: dose 12.5 mg/kg
# Summary of the method: (§3)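 Head-to-head oral dosing at 12.5, 25 and 50 mg/kg daily […] in male rats kept on a high lipid diet, alongside gemfibrozil reference. Plasma lipid fractions and liver weight expressed as % change vs controls.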
# Rattus norvegicus [11] = assay: Hypolipidemic effects(plasma cholesterol) in male rats at 50 mg/kg; summary of the method: as §3
# Rattus norvegicus [12] = assay: Hypolipidemic effects(liver weight) in male rats at 50 mg/kg; summary of the method: as §3
# Rattus norvegicus [13] = assay: Hypolipidemic effects(liver weight) in male rats at 25 mg/kg; summary of the method: as §3
# Rattus norvegicus [14] = assay: Hypolipidemic effects(plasma cholesterol) in male rats at 25 mg/kg; summary of the method: as §3
# Rattus norvegicus [15] = assay: Hypolipidemic effects as the ratio of (HDL/LDL) in male rats at dose 12.5 mg/kg.; summary of the method: as §2
# Rattus norvegicus [16] = assay: Hypolipidemic effects (high-density lipoprotein (HDL) cholesterol) in male rats at 25 mg/kg; summary of the method: as §3
# Rattus norvegicus [17] = assay: Hypolipidemic effects (Low-density lipoprotein (LDL) cholesterol) in male rats at 12.50 mg/kg; settings: dose 12.5 mg/kg; summary of the method: as §3
# Rattus norvegicus [18] = assay: Hypolipidemic effects (Low-density lipoprotein (LDL) cholesterol) in male rats at 25 mg/kg; summary of the method: as §3
# Rattus norvegicus [19] = assay: Hypolipidemic effects as the ratio of (HDL/LDL) in male rats at dose 25 mg/kg.; summary of the method: as §2
# Rattus norvegicus [20] = assay: Hypolipidemic effects(plasma TG) in male rats at 50 mg/kg; summary of the method: as §3
# Rattus norvegicus [21] = assay: Hypolipidemic effects(plasma TG) in male rats at 12.50 mg/kg; settings: dose 12.5 mg/kg; summary of the method: as §3
# Rattus norvegicus [22] = assay: Hypolipidemic effects(plasma cholesterol) in male rats at 12.50 mg/kg; settings: dose 12.5 mg/kg; summary of the method: as §3
# Rattus norvegicus [23] = assay: Hypolipidemic effects (high-density lipoprotein (HDL) cholesterol) in male rats at 50 mg/kg; Compound was screening orally at 50 mg/Kg; summary of the method: as §1
# Rattus norvegicus [24] = assay: Hypolipidemic effects(plasma TG) in male rats at 25 mg/kg; summary of the method: as §3
# Rattus norvegicus [25] = assay: Hypolipidemic effects (Low-density lipoprotein (LDL) cholesterol) in male rats at 50 mg/kg; Compound was screening orally at 50 mg/Kg; summary of the method: as §1
# Rattus norvegicus [26] = assay: Hypolipidemic effects (high-density lipoprotein (HDL) cholesterol) in male rats at 12.50 mg/kg; settings: dose 12.5 mg/kg; summary of the method: as §3
# Rattus norvegicus [27] = assay: Hypolipidemic effects (high-density lipoprotein (HDL) cholesterol) in male rats at 50 mg/kg; summary of the method: as §3
# Rattus norvegicus [28] = assay: Hypolipidemic effects (Low-density lipoprotein (LDL) cholesterol) in male rats at 50 mg/kg; summary of the method: as §3
Compound,Change (Rattus norvegicus [1]),Change (Rattus norvegicus [2]),Change (Rattus norvegicus [3]),Change (Rattus norvegicus [4]),Change (Rattus norvegicus [5]),Change (Rattus norvegicus [6]),Change (Rattus norvegicus [7]),also measured
CCCC(=O)c1cc(OCCCC(C)(C)C(=O)OC)ccc1OCCCC(C)(C)C(=O)OC,0%,34%,39%,1100%,-52%,,,
O=C(O)C1(CCCCOc2ccc(OCCCCC3(C(=O)O)CCC3)cc2)CCC1,0%,0%,-23%,55%,,-32%,,
CC(C)(CCCCCOc1cccc(OCCCCCC(C)(C)C(=O)O)c1)C(=O)O,0%,0%,-22%,48%,-27%,,,
COC(=O)C(C)(C)CCCOc1ccc(C=N/N=C(/N)S)c(OCCCC(C)(C)C(=O)OC)c1,-50%,38%,-60%,,,-83%,280%,
COC(=O)C(C)(C)CCCSc1ccc(Oc2ccc(SCCCC(C)(C)C(=O)OC)cc2)cc1,0%,4%,-29%,,,-31%,0%,
CC(C)(CCCOc1ccc(OCCCC(C)(C)C(=O)O)c(CO)c1)C(=O)O,18%,9%,40%,,,0%,319%,
CC(C)(CCOc1cccc(OCCC(C)(C)C(=O)O)c1)C(=O)O,240%,17%,-28%,383%,-46%,,,
CC(C)(CCCOc1ccc(OCCCC(C)(C)C(=O)O)cc1)C(=O)O,0%,,-45%,791%,-27%,,44%,
CCCC(O)c1cc(OCCCC(C)(C)C(=O)O)ccc1OCCCC(C)(C)C(=O)O (stereo not given),0%,37%,61%,,,-45%,1292%,
CC(C)(CCOc1ccc(OCCC(C)(C)C(=O)O)c(Cl)c1)C(=O)O,-32%,13%,-62%,348%,,,,
COC(=O)C(C)(C)CCCOc1cccc(OC)c1OCCCC(C)(C)C(=O)OC,0%,0%,0%,0%,,,,Change (Rattus norvegicus [8]): 0%
COC(=O)C(C)(C)CCCOc1ccc(OCCCC(C)(C)C(=O)OC)c(/C=N/NC(N)=O)c1,0%,4%,-28%,0%,-33%,,,
COC(=O)C(C)(C)CCCOc1ccc(OCCCC(C)(C)C(=O)OC)c(F)c1,0%,41%,-30%,347%,,-65%,,
COC(=O)C(C)(C)CCCOc1ccc(OCCCC(C)(C)C(=O)OC)c(OC)c1,0%,30%,-26%,566%,-31%,,,
CC(C)(Oc1cccc(OC(C)(C)C(=O)O)c1)C(=O)O,0%,0%,0%,,,0%,0%,
COC(=O)C(C)(C)CCCOc1ccc(OCCCC(C)(C)C(=O)OC)c(C(=O)c2ccccc2)c1,43%,11%,0%,421%,,-42%,,
COC(=O)C(C)(C)CCCOc1ccc(OCCCC(C)(C)C(=O)OC)c(C)c1,,,,,,,,Change (Rattus norvegicus [9]): 1009%; Change (Rattus norvegicus [10]): 13%; Change (Rattus norvegicus [11]): -37%; Change (Rattus norvegicus [12]): 38%; Change (Rattus norvegicus [13]): 25%; Change (Rattus norvegicus [14]): -41%; Change (Rattus norvegicus [15]): 142%; Change (Rattus norvegicus [16]): 269%; Change (Rattus norvegicus [17]): -54%; Change (Rattus norvegicus [18]): -65%; Change (Rattus norvegicus [19]): 452%; Change (Rattus norvegicus [20]): 62%; Change (Rattus norvegicus [21]): 0%; Change (Rattus norvegicus [22]): -43%; Change (Rattus norvegicus [23]): 743%; Change (Rattus norvegicus [24]): 0%; Change (Rattus norvegicus [25]): -71%; Change (Rattus norvegicus [26]): 102%
COC(=O)C(C)(C)CCCOc1cccc(OCCCC(C)(C)C(=O)OC)c1N,-41%,8%,-37%,,,-42%,46%,
CCC(=O)c1cc(OCCCC(C)(C)C(=O)OC)ccc1OCCCC(C)(C)C(=O)OC,0%,40%,0%,723%,-57%,,,
CC(C)(CCCCOc1cccc(OCCCCC(C)(C)C(=O)O)c1)C(=O)O,41%,18%,-37%,317%,-52%,,,
CC(C)(CCCOc1ccc(OCCCC(C)(C)C(=O)O)c(-c2ccc(Cl)cc2)c1)C(=O)O,-29%,17%,-47%,,,-78%,224%,
COC(=O)C(C)(C)CCCOc1ccc(-c2ccccc2)c(OCCCC(C)(C)C(=O)OC)c1,0%,6%,0%,40%,-25%,,,
CC(C)(CCCOc1ccc(OCCCC(C)(C)C(=O)O)c(Cl)c1)C(=O)O,,,,,,,,Change (Rattus norvegicus [27]): 753%; Change (Rattus norvegicus [9]): 1445%; Change (Rattus norvegicus [10]): 8%; Change (Rattus norvegicus [11]): -53%; Change (Rattus norvegicus [12]): 38%; Change (Rattus norvegicus [13]): 18%; Change (Rattus norvegicus [14]): -60%; Change (Rattus norvegicus [15]): 242%; Change (Rattus norvegicus [16]): 206%; Change (Rattus norvegicus [17]): -74%; Change (Rattus norvegicus [18]): -77%; Change (Rattus norvegicus [19]): 493%; Change (Rattus norvegicus [20]): 0%; Change (Rattus norvegicus [21]): -28%; Change (Rattus norvegicus [22]): -65%; Change (Rattus norvegicus [23]): 753%; Change (Rattus norvegicus [24]): -31%; Change (Rattus norvegicus [25]): -62%; Change (Rattus norvegicus [28]): -62%; Change (Rattus norvegicus [26]): 94%
CC(O)c1cc(OCCCC(C)(C)C(=O)O)ccc1OCCCC(C)(C)C(=O)O (stereo not given),0%,12%,-27%,,,-70%,525%,
COC(=O)C(C)(C)CCCOc1cccc(OCCCC(C)(C)C(=O)OC)c1C(C)=O,0%,0%,-38%,,,-40%,0%,
CC(C)(CO)CCCCOc1ccc(OCCCCC(C)(C)CO)cc1,0%,30%,0%,,,-54%,907%,
CC(C)(CCCOc1ccc(OCCCC(C)(C)C(=O)O)c(C(=O)O)c1)C(=O)O,0%,0%,0%,0%,-17%,,,
CC(C)(CCCOc1ccc(OCCCC(C)(C)C(=O)O)c(-c2ccccc2)c1)C(=O)O,,,,,,,,Change (Rattus norvegicus [9]): 2432%; Change (Rattus norvegicus [10]): 13%; Change (Rattus norvegicus [11]): -27%; Change (Rattus norvegicus [12]): 34%; Change (Rattus norvegicus [13]): 22%; Change (Rattus norvegicus [14]): -52%; Change (Rattus norvegicus [15]): 945%; Change (Rattus norvegicus [16]): 741%; Change (Rattus norvegicus [17]): -78%; Change (Rattus norvegicus [18]): -72%; Change (Rattus norvegicus [19]): 1798%; Change (Rattus norvegicus [20]): 31%; Change (Rattus norvegicus [21]): 32%; Change (Rattus norvegicus [22]): -53%; Change (Rattus norvegicus [23]): 1410%; Change (Rattus norvegicus [24]): 82%; Change (Rattus norvegicus [25]): -85%; Change (Rattus norvegicus [26]): 518%
CC(C)(CCCOc1ccc(C(=O)c2ccccc2)c(OCCCC(C)(C)C(=O)O)c1)C(=O)O,57%,11%,0%,,,-10%,169%,
Cc1ccc(-c2cc(OCCCC(C)(C)C(=O)O)ccc2OCCCC(C)(C)C(=O)O)cc1,-27%,0%,-32%,,,-42%,66%,
